Measured values as given in the array DNA melting data of Ke et al. (doi:10.1101/2024.01.08.574731).

What was measured:
[1] = folding enthalpy; higher = less favourable; fluorescence melt of hairpins on a sequencing array, two-state fit; conditions: sodium 0.088 M
Summary of the method: (§1)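 Melting temperature and folding enthalpy were derived from bootstrapped two-state fits. The fitted temperatures were raised by 9.35 °C to agree with UV melts, and four replicates were combined by inverse variance. The underlying data were Cy3 fluorescence images of library hairpins, with annealed Cy3 and quencher oligos, on a sequenced MiSeq flow cell in 50 mM Na-HEPES pH 8.0, 25 mM NaCl, taken in 2.5 °C steps up to 60 °C, normalised to pre-quench Cy3 and to control constructs.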

[2] = melting temperature; fluorescence melt of hairpins on a sequencing array, two-state fit, raised by 9.35 °C to match UV melts; conditions: sodium 0.088 M
Summary of the method: as §1

| Sequence | folding enthalpy [1] [kcal/mol] | Tm [2] [°C] |
| --- | --- | --- |
| GGCCCCGAAAGGGAGGCC ((((((....)))..))) | -26.9 | 64.5 |
| GGCCCCGAAAGGGCAGCC ((((((....)))..))) | -12.8 | 58.6 |
| GGCCCCGAAAGGGGTGCC ((((((....)))..))) | -12.1 | 59.1 |
| GGCCGAACGAAAGTTGCC (((..(((....)))))) | -23.5 | 38.9 |
| GGCCGACGAAAGTCAGCC (((.(((....))).))) | -35.5 | 59.4 |
| GGCCGAGCGAAAGCTGCC (((..(((....)))))) | -21.4 | 50.7 |
| GGCCGAGGAAACCCGGCC (((((.(....).))))) | -36.9 | 65.5 |
| GGCCGAGGAAACTCGACC ((.((((....)))).)) | -35 | 51.4 |
| GGCCGCCGAAAGGCAGCC (((.(((....))).))) | -25.5 | 67.4 |
| GGCCGCCGAAAGGCTGCC (((.(((....))).))) | -30.7 | 65.5 |
| GGCCGCGAAAGCGAAGCC ((((((....)))..))) | -27.7 | 58.9 |
| GGCCGCGAAAGCGGTGCC ((((((....)))..))) | -10 | 55.7 |
| GGCCGCGGAAACGCAGCC (((.(((....))).))) | -38.1 | 61.3 |
| GGCCGGCGAAAGCCTGCC (((.(((....))).))) | -29.7 | 65.2 |
| GGCCGTCCGAAAGGAGCC (((..(((....)))))) | -15.8 | 43.4 |
| GGCCTACGAAAGTAAGCC (((.(((....))).))) | -35 | 49.5 |
| GGCCTACGAAAGTAGCC (((.(((....)))))) | -22.4 | 53.6 |
| GGCCTAGGAAACTAAGCC (((.(((....))).))) | -20.1 | 38.2 |
| GGCCTAGGAAACTAGACC ((.((((....)))).)) | -28.6 | 40.6 |
| GGCCTAGGAAACTGGGCC ((((.((....)).)))) | -47.7 | 57.9 |
| GGCCTCCGAAAGGAAGCC (((.(((....))).))) | -40.9 | 55.5 |
| GGCCTCGAAAGAGGAGCC ((((((....)))..))) | -14.5 | 47.2 |
| GGCCTCGAAAGAGGCGCC ((((((....)))..))) | -6.36 | 66.5 |

| Sequence | folding enthalpy [1] [kcal/mol] | Tm [2] [°C] |
| --- | --- | --- |
| GGCCTGCGAAAGCAGCC (((.(((....)))))) | -15.8 | 61.1 |
| GGCCTGGGAAACCAGACC ((.((((....)))).)) | -30.1 | 49 |
| GGCCTTACGAAAGTAGCC (((..(((....)))))) | -22.1 | 36.8 |
| GGCCTTGCGAAAGCAGCC (((..(((....)))))) | -15.8 | 45.2 |
| GGCCTTGGAAACAAGGTC (.(((((....))))).) | -34.4 | 55.7 |
| GGCGAACGAAAGTTAGCC (((.(((....))).))) | -34.4 | 59.8 |
| GGCGAACGAAAGTTTGCC (((.(((....))).))) | -37 | 62.1 |
| GGCGAAGAAATTCGCC ((((((....)))))) | -36.2 | 63.1 |
| GGCGACCGAAAGGTAGCC (((.(((....))).))) | -26.2 | 69 |
| GGCGACGAAAGTCAGCC ((((((....))).))) | -28.1 | 65.6 |
| GGCGACGAAAGTCCGGCC ((((((....)))..))) | -21.7 | 51.5 |
| GGCGACGGAAACGTTGCC (((.(((....))).))) | -48.8 | 65 |
| GGCGAGAAATCGCC (((((....))))) | -26.4 | 65.5 |
| GGCGAGTCGAAAGACGCC (((..(((....)))))) | -22.2 | 56.3 |
| GGCGATCCGAAAGGAGCC (((..(((....)))))) | -35.4 | 53.9 |
| GGCGATCGAAAGATTGCC (((.(((....))).))) | -46.7 | 62.9 |
| GGCGATGCGAAAGCAGCC (((..(((....)))))) | -19.5 | 58.5 |
| GGCGATTCGAAAGAAGCC (((..(((....)))))) | -23.2 | 46.4 |
| GGCGCAGGAAACCGCGCC (((((.(....).))))) | -37.3 | 68.8 |
| GGCGCAGGAAACTGTGCC (((.(((....))).))) | -47.6 | 61.2 |
| GGCGCCGAAAGGCATGCC ((((((....)))..))) | -19.2 | 59.7 |
| GGCGCTACGAAAGTAGCC (((..(((....)))))) | -9.44 | 49.4 |
| GGCGCTGGAAACAGTGCC (((.(((....))).))) | -49.2 | 62.6 |
